Assay results as given in ChEMBL document CHEMBL1128175, “Pyrrolo[2,1-c][1,4]benzothiazines: synthesis, structure-activity relationships, molecular modeling studies, and cardiovascular activity” (J Med Chem, 1995).

Experiments:
Cavia porcellus [1] = organism: Cavia porcellus; assay: Tested for the calcium antagonistic activity on K+-depolarized guinea pig aortic strips at 5*10e-5 M.; type: functional, Aorta
How it was run: (§1)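 Guinea pig aortic strips held at 1 g resting force and equilibrated 1 h in PSS. Contracted with 80 mM KCl (K+ replacing Na+). At plateau (about 30 min), compounds in DMSO were added cumulatively at 0.1-500 µM. Relaxation of isometric force measured.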

Cavia porcellus [2] = organism: Cavia porcellus; assay: Inotropic negative potency on stimulated guinea pig left atrium; type: functional; details: Cardiac atrium, read-out: ED50 (the source's name)
How it was run: (§2)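 Guinea pig left atria driven at 1 Hz with 0.6-0.8 ms pulses at […], in oxygenated Tyrode at 35 °C, pH 7.4. Isometric force recorded. Cumulative compound additions of 0.1-100 µM from DMSO stock (bath DMSO ≤0.3%), each after steady state. Potency from log concentration-response curves by probit analysis, n = 6-8.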

Cavia porcellus [3] = organism: Cavia porcellus; assay: The compound was tested for the negative chronotropic activity on isolated guinea pig spontaneously beating right atrium at 10e-4 M.; type: functional, Cardiac atrium
How it was run: (§3)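 Spontaneously beating right atria from guinea pigs (300-400 g) in oxygenated Tyrode (95% O2-5% CO2), 35 °C, pH 7.4, recorded isometrically. Compounds from DMSO diluted in PSS (DMSO ≤0.3%), added cumulatively at 0.1-100 µM once steady state was reached.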

Cavia porcellus [4] = organism: Cavia porcellus; assay: The compound was tested for the negative inotropic activity on isolated guinea pig left atrium at 5*10e-6 M; type: functional, Cardiac atrium; how it was run: as §2
[5] = target: T1, Voltage-dependent L-type calcium channel subunit alpha-1C (Rattus norvegicus, UniProt P22002); assay: Calcium antagonistic activity by measuring [3H]nitrendipine displacement from rat heart L-type [Ca2+] channel; type: functional
How it was run: (§4)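 Rat hearts perfused through the aorta with ice-cold saline, homogenized in 50 mM Na-Hepes pH 7.4, filtered through cheesecloth and washed five times at 48000g. Incubated 90 min at 0 °C in the dark with [3H]nitrendipine. Six displacer concentrations used, separated by filtration. IC50 by log-probit analysis, converted to Ki by Cheng-Prusoff. At least three experiments in triplicate.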

[6] = target: T2, Voltage-gated L-type calcium channel (Rattus norvegicus, UniProt P22002+Q02485+P27732); assay: Calcium antagonistic activity by measuring [3H]nitrendipine displacement at L-type [Ca2+] channel in rat cortex homogenate; type: functional, tissue-based
How it was run: (§5)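 Cerebral cortex from male Sprague-Dawley rats, homogenized in 50 mM Na-Hepes pH 7.4 and washed five times by centrifugation at 48000g. Bound ligand collected by rapid filtration and counted. IC50 by log-probit analysis, converted to Ki by the Prusoff method. At least three experiments in triplicate.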

[7] = target: T2, Voltage-gated L-type calcium channel; assay: Inhibition of [3H]nitrendipine binding at L-type [Ca2+] channel in rat cortex homogenate by 50%.; how it was run: as §5
Cavia porcellus [8] = organism: Cavia porcellus; assay: Tested for the calcium antagonistic activity on K+-depolarized guinea pig aortic strips at 10e-4 M.; type: functional; details: Aorta; how it was run: as §1
Cavia porcellus [9] = organism: Cavia porcellus; assay: Inotropic negative potency on stimulated guinea pig left atrium.(value in parentheses indicate 95% confidence limit*10e-6).; type: functional; details: Cardiac atrium, read-out: ED50 (the source's name); how it was run: as §2
Cavia porcellus [10] = organism: Cavia porcellus; assay: Tested for the negative chronotropic activity on isolated guinea pig spontaneously beating right atrium at 5*10e-5 M.; type: functional, Cardiac atrium; how it was run: as §3
Cavia porcellus [11] = organism: Cavia porcellus; assay: The compound was tested for the negative inotropic activity on isolated guinea pig left atrium at 5*10e-5 M; type: functional, Cardiac atrium; how it was run: as §2
Cavia porcellus [12] = organism: Cavia porcellus; assay: Inotropic negative potency on spontaneously beating right atrium of guinea pig; type: functional, Cardiac atrium; how it was run: as §3
Cavia porcellus [13] = organism: Cavia porcellus; assay: Tested for the negative inotropic activity on isolated guinea pig left atrium at 10e-5 M; type: functional, Cardiac atrium; how it was run: as §2
Cavia porcellus [14] = organism: Cavia porcellus; assay: Inotropic negative potency on stimulated guinea pig left atrium.; type: functional; details: Cardiac atrium, read-out: ED50 (the source's name); how it was run: as §2
[15] = target: T2, Voltage-gated L-type calcium channel; assay: Calcium antagonistic activity by measuring [3H]nitrendipine displacement at calcium channel in rat cortex homogenate; type: functional, tissue-based; how it was run: as §5
Cavia porcellus [16] = organism: Cavia porcellus; assay: The compound was tested for the negative chronotropic activity on isolated guinea pig spontaneously beating right atrium at 10e-5 M.; type: functional, Cardiac atrium; how it was run: as §3
Cavia porcellus [17] = organism: Cavia porcellus; assay: Tested for the negative inotropic activity on isolated guinea pig left atrium at 10e-4 M; type: functional, Cardiac atrium; how it was run: as §2
[18] = target: T1, Voltage-dependent L-type calcium channel subunit alpha-1C; assay: The compound was tested for calcium antagonistic activity by measuring [3H]nitrendipine displacement from rat heart L-type calcium channels; Not active; type: functional; how it was run: as §4
Cavia porcellus [19] = organism: Cavia porcellus; assay: Inotropic negative potency on spontaneously beating right atrium of guinea pig.(value in parentheses indicate 95% confidence limit*10e-6).; type: functional, Cardiac atrium; how it was run: as §3
Cavia porcellus [20] = organism: Cavia porcellus; assay: The compound was tested for the calcium antagonistic activity on K+-depolarized guinea pig aortic strips; type: functional; details: Aorta; how it was run: as §1
Cavia porcellus [21] = organism: Cavia porcellus; assay: Inotropic negative potency on spontaneously beating right atrium of guinea pig, activity is expressed as […] values; type: functional, Cardiac atrium; how it was run: as §3
Cavia porcellus [22] = organism: Cavia porcellus; assay: The compound was tested for the calcium antagonistic activity on K+-depolarized guinea pig aortic strips at 10e-4 M.; type: functional; details: Aorta; how it was run: as §1

T1 sequence (P22002 whole entry, the tested form may be a part): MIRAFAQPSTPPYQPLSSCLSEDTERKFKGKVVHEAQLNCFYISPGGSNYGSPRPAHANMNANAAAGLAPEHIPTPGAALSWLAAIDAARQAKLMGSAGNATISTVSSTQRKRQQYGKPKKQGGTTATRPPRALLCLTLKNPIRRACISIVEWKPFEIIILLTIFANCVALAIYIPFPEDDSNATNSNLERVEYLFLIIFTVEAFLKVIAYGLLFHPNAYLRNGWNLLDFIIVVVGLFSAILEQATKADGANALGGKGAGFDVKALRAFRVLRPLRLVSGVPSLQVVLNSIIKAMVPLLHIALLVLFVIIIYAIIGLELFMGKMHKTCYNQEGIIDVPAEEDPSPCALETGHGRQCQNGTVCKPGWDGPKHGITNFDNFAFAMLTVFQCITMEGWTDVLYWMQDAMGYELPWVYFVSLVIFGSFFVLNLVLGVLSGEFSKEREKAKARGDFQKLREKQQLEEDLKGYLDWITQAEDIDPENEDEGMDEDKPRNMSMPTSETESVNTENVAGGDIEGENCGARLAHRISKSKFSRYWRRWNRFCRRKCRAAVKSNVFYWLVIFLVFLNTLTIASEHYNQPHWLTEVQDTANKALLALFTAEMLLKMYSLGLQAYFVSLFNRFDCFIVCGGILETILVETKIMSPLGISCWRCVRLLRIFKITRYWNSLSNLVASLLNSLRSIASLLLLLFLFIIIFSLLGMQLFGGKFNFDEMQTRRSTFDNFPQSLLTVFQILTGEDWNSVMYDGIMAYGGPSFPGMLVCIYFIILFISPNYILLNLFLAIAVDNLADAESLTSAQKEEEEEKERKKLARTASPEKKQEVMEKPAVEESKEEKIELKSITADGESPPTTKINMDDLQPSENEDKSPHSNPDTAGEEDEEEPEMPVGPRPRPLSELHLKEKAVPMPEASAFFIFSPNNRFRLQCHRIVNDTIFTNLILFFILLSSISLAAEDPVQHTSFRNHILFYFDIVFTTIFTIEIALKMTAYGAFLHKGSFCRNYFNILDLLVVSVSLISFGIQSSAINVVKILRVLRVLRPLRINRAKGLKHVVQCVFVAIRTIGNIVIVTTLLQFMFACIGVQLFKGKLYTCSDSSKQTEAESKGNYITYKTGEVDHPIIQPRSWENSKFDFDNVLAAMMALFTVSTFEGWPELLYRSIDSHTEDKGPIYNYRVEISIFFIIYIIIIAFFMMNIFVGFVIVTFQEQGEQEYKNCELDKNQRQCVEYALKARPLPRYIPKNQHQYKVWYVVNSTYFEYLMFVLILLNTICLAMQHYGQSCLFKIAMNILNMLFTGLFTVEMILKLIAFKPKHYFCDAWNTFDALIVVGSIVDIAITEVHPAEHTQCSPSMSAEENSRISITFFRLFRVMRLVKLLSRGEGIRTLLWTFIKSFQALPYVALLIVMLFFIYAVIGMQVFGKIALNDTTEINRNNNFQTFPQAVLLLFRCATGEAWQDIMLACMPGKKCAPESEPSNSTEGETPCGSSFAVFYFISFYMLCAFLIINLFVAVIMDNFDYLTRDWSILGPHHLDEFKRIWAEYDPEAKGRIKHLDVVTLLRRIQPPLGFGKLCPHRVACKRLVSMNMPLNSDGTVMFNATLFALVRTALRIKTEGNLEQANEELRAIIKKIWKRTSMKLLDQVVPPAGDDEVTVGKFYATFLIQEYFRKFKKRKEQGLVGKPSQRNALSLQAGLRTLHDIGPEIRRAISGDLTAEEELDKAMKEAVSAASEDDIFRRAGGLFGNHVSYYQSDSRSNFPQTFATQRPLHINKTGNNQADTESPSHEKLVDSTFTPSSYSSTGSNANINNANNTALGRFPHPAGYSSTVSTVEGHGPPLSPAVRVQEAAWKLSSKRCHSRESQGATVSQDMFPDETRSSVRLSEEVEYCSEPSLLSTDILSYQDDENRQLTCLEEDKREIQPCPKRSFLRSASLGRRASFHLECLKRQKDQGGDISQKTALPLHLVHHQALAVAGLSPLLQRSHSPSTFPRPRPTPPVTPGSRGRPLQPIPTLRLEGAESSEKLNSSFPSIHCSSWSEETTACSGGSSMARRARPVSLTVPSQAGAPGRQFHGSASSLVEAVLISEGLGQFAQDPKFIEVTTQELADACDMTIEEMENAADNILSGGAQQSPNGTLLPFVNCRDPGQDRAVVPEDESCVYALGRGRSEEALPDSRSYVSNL

SMILES | EC50 (Cavia porcellus [2]) | Ki [6] | IC50 [7] | inhibition at 100 µM (Cavia porcellus [8]) | Decrease (Cavia porcellus [10]) | also measured
COc1ccc(C2Sc3ccccc3-n3c(CN(C)C)ccc32)c(OC)c1 (stereo unspecified) | 150 nM | – | – | – | – | Inhibition (Cavia porcellus [1]): 5%; Decrease (Cavia porcellus [3]): 20%; Decrease (Cavia porcellus [4]): 68%; Ki [5]: 160 nM
CN(C)Cc1ccc2n1-c1cccc(Cl)c1SC2(c1ccccc1)c1ccccc1 | – | 31 nM | 82 nM | – | – | Ki [5]: 26 nM
COc1ccc(C2Sc3ccccc3-n3c(CNc4ccc(F)cc4)ccc32)cc1 (stereo unspecified) | – | – | > 5000 nM | – | – | –
COc1ccc(C2Sc3ccccc3-n3c(CNc4ccc(F)cc4)ccc32)c(OC)c1 (stereo unspecified) | – | – | > 5000 nM | – | – | –
CN(C)Cc1ccc2n1-c1ccccc1SC2(c1ccccc1)c1ccccc1 | – | – | – | 3.4% | 10% | EC50 (Cavia porcellus [14]): 890 nM; Decrease (Cavia porcellus [13]): 56%
CN(C)Cc1ccc2n1-c1cc(C(F)(F)F)ccc1SC2(c1ccccc1)c1ccccc1 | – | 40.1 nM | 107 nM | – | – | –
CCC(C)NCc1ccc2n1-c1ccccc1SC2c1ccc(OC)cc1OC (stereo unspecified) | 600 nM | – | 15 nM | – | – | Inhibition (Cavia porcellus [1]): 18%; Decrease (Cavia porcellus [3]): 67%; ED30 (Cavia porcellus [12]): 420 nM; Decrease (Cavia porcellus [11]): 85%; Ki [15]: 5.5 nM; Ki [5]: 640 nM
COc1ccc(C2Sc3ccccc3-n3c(CN(C)CCc4ccc(OC)c(OC)c4)ccc32)cc1 (stereo unspecified) | 840 nM | – | – | 4% | 32% | Decrease (Cavia porcellus [17]): 86%; Ki [5]: 8.3 nM
O=C1CC[C@@H]2[C@@H](c3ccccc3)Sc3ccccc3N12 | 230 nM | 0.29 nM | 0.78 nM | 37% | 20% | IC50 (Cavia porcellus [20]): 20000 nM; Decrease (Cavia porcellus [13]): 66%
COc1ccc(C2Sc3ccccc3-n3c(CNCCc4ccc(OC)c(OC)c4)ccc32)cc1 (stereo unspecified) | 450 nM | – | – | – | 14% | Inhibition (Cavia porcellus [1]): 16%; Decrease (Cavia porcellus [17]): 82%
COc1ccc(CCN(C)Cc2ccc3n2-c2ccccc2SC3c2ccccc2)cc1OC (stereo unspecified) | – | – | 198 nM | – | – | Ki [15]: 74 nM
COc1ccc(C2Sc3ccccc3-n3c(CN(C)CCc4ccc(OC)c(OC)c4)ccc32)c(OC)c1 (stereo unspecified) | 860 nM | – | 1600 nM | – | 18% | Inhibition (Cavia porcellus [1]): 10%; Decrease (Cavia porcellus [11]): 62%; Ki [15]: 740 nM
CN(C)Cc1ccc2n1-c1ccccc1SC2c1ccccc1 (stereo unspecified) | 1500 nM | – | – | 42% | 76% | ED30 (Cavia porcellus [21]): 510 nM; Decrease (Cavia porcellus [17]): 79%
COc1ccc(C2Sc3ccccc3-n3c(CNCCc4ccc(OC)c(OC)c4)ccc32)c(OC)c1 (stereo unspecified) | 560 nM | – | – | – | 10% | Inhibition (Cavia porcellus [1]): 9%; Decrease (Cavia porcellus [11]): 83%

Further lines, with some results ahead:

EC50 (Cavia porcellus [2]) | Ki [6] | IC50 [7] | SMILES | inhibition at 100 µM (Cavia porcellus [8]) | Decrease (Cavia porcellus [10]) | also measured
– | – | > 5000 nM | COc1ccc(C2Sc3ccccc3-n3c(CN4CCOCC4)ccc32)cc1 (stereo unspecified) | – | – | –
– | 1830 nM | 4700 nM | CC(=O)OC1(c2ccccc2)Sc2ccccc2-n2cccc21 (stereo unspecified) | 36% | 33% | EC50 (Cavia porcellus [9]): 380 nM; Decrease (Cavia porcellus [11]): 86%
790 nM | – | – | COc1ccc([C@@H]2Sc3ccccc3N(CCN(C)C)C(=O)[C@@H]2OC(C)=O)cc1 [DILTIAZEM] | 88% | 94% | ED30 (Cavia porcellus [12]): 70 nM; Decrease (Cavia porcellus [13]): 78%
– | 178 nM | 465 nM | c1ccc(C2(c3ccccc3)Sc3ccccc3-n3cccc32)cc1 | – | – | –
– | 772 nM | 2060 nM | FC(F)(F)c1ccc2c(c1)-n1cccc1C(c1ccccc1)(c1ccccc1)S2 | – | – | –
– | – | > 5000 nM | COc1ccc(C2(c3ccc(OC)cc3)Sc3ccc(C(F)(F)F)cc3-n3cccc32)cc1 | – | – | –
– | – | 12 nM | CCC(C)NCc1ccc2n1-c1ccccc1SC2c1ccc(OC)cc1 (stereo unspecified) | – | – | Ki [15]: 4.4 nM
– | 24 nM | 65 nM | CC(=O)OC1(c2ccccc2)Sc2ccc(C(F)(F)F)cc2-n2cccc21 (stereo unspecified) | – | – | –
920 nM | 1750 nM | 4670 nM | COc1ccc(C2Oc3ccccc3-n3c(CN(C)C)ccc32)cc1 (stereo unspecified) | 24% | – | Decrease (Cavia porcellus [16]): 22%; Decrease (Cavia porcellus [17]): 69%; Ki [18]: Not Active
– | 11 nM | 30 nM | COc1ccc(C2(OC(C)=O)Sc3ccccc3-n3cccc32)cc1 (stereo unspecified) | 11% | 70% | EC50 (Cavia porcellus [9]): 240 nM; ED30 (Cavia porcellus [19]): 2300 nM; Decrease (Cavia porcellus [13]): 71%
1200 nM | 2 nM | 4.4 nM | COc1ccc([C@H]2Sc3ccccc3N3C(=O)CC[C@H]23)cc1 | 32% | 39% | Decrease (Cavia porcellus [17]): 60%; Ki [5]: 35 nM
730 nM | 809 nM | 2160 nM | COc1ccc(C2(c3ccc(OC)cc3)Sc3ccccc3-n3c(CN(C)C)ccc32)cc1 | 12% | 48% | Decrease (Cavia porcellus [17]): 78%
– | – | > 5000 nM | COc1ccc(C2Sc3ccccc3-n3cccc32)cc1 (stereo unspecified) | – | – | –
– | – | > 5000 nM | COc1ccc(C2(c3ccc(OC)cc3)Sc3ccccc3-n3cccc32)cc1 | – | – | –
– | 120 nM | 320 nM | Clc1cccc2c1SC(c1ccccc1)(c1ccccc1)c1cccn1-2 | – | – | –
– | 1630 nM | 4350 nM | Clc1ccc2c(c1)-n1cccc1C(c1ccccc1)(c1ccccc1)S2 | – | – | –
810 nM | – | – | COc1ccc(C2Sc3ccccc3-n3c(CN(C)C)ccc32)cc1 (stereo unspecified) | – | – | Decrease (Cavia porcellus [3]): 30%; Decrease (Cavia porcellus [13]): 75%; Ki [5]: 53 nM; inhibition at 100 µM (Cavia porcellus [22]): 10%
